{"data": "Results collected from several papers", "target": "Aurora kinase B (AURKB, Homo sapiens, UniProt Q96GD4)"}
{"SMILES": "C#Cc1n[nH]c2c(-c3cn([C@@H](C)c4ccccc4)c(=O)[nH]c3=O)cc(F)cc12", "effect on": "enzyme activity", "mode": "inhibitor", "tested at": "0.1 µM", "endpoint": "inhibition", "result": "0.1%"}
{"SMILES": "Nc1ncc(-c2nc(N3CCOCC3)nc(N3CCOCC3)n2)c(C(F)F)n1", "effect on": "binding", "technique": "competition with immobilised ligand", "tested at": "10 µM", "endpoint": "remaining binding", "result": "91%"}
{"SMILES": "CC(C)(C)c1cc(C=C(C#N)C#N)cc(Br)c1O", "effect on": "enzyme activity", "mode": "inhibitor", "tested at": "0.5 µM", "endpoint": "remaining activity", "result": "97.1%"}
{"SMILES": "N#CC1(c2ccccn2)CCN(Cc2cc(C(=O)O)c(=O)n3ccccc23)CC1", "effect on": "cell-free assay", "technique": "competition with immobilised ligand", "tested at": "1 µM", "endpoint": "remaining binding", "result": "76%"}
{"SMILES": "C#Cc1n[nH]c2c(-c3cn([C@@H](C)c4ccccn4)c(=O)[nH]c3=O)cc(F)cc12", "effect on": "enzyme activity", "mode": "inhibitor", "tested at": "0.1 µM", "endpoint": "inhibition", "result": "4.9%"}
{"SMILES": "COc1ncccc1-c1cnn2ccc(N3CCN(C(=O)OC(C)C)CC3)nc12", "effect on": "binding", "technique": "competition with immobilised ligand", "tested at": "1 µM", "endpoint": "remaining binding", "result": "58%"}
{"SMILES": "Cn1cncc1[C@](O)(COc1ccc(C#N)cc1-c1ccc(OC(F)(F)F)cc1)c1ccc(C#N)cc1", "effect on": "cell-free assay", "technique": "competition with immobilised ligand", "tested at": "1 µM", "endpoint": "remaining binding", "result": "100%"}
{"SMILES": "Cn1cc(-c2cccc(N3CCc4c(sc5c4CC(C)(C)C5)C3=O)c2CO)cc(Nc2ccncn2)c1=O", "effect on": "enzyme activity", "mode": "inhibitor", "tested at": "1 µM", "endpoint": "inhibition", "result": "6%"}
{"SMILES": "O=c1[nH]c2ccccc2n1C1CCN(Cc2ccc(-c3[nH]c4cc5ncnc5cc4nc3-c3ccccc3)cc2)CC1", "effect on": "enzyme activity", "tested at": "0.5 µM", "endpoint": "remaining activity", "result": "98.7%"}
